# Assay outcomes (PubChem BioAssay)
# Shown are actives, neighbours in structure and some others; about 2% of the full set was active somewhere.
# VLA-4 inh: inhibition in a human VLA-4 binding assay; P13612; VLA-4 expressing cells, ligand binding flow cytometry; inhibition, % (about 7 µM as worked out from the volumes in the protocol); 330,000 tested, 0.2% active; AID 2557; in the data active = inhibition above about 50%
# FGF22 binding: shifts melting point of recombinant human FGF22; 340,000 tested, 1.5% active; Q9HCT0; activity (Tm shift, normalised), % at 9.99 µM; recombinant FGF22 thermal shift, SYPRO orange fluorescence; percent of sucrose octasulfate shift, DMSO zero; AID 651658;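 active = mean Tm shift, scaled 0 neutral to 100 positive control, at about 1.3% or above, every replicate too, limit read from the data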
# MT1-MMP act inh: inhibitors of human MT1-MMP activation; P50281; HT1080 RFP-PRO-GFP cells, GFP/RFP ratio fluorescence, overnight; percent of plate control window, DMSO zero; GFP/RFP ratio change, % at 20 µM; 360,000 tested, 0.061% active;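 active = GFP/RFP ratio change of at least 30% with cell ATP level not reduced by more than half and red fluorescence within 50% of control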
#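 Assay system: RFP-PRO-GFP reporter HT1080 cells; read-out basis: GFP/RFP fluorescence ratio; benchmarks: DMSO wells and RFP-L50D-GFP cells; doses: 20 µM single dose, 1% DMSO; schedule: overnight cell settling, then overnight compound exposure, 37 °C, 5% CO2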
# DAGLB inh: diacylglycerol lipase beta (human) inhibition; Q8NCG7; HEK293T DAGLB membrane lysate, EnzChek fluorogenic substrate; inhibition, % at 5.17 µM; 340,000 tested, 0.059% active; in the data active = inhibition above about 34%;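 note: 0% = enzyme with vehicle and 100% = wells lacking enzyme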
# Granule exo inh: blocks lytic granule exocytosis | TALL-104 LAMP-1 surface exposure, flow cytometry; cells stimulated with thapsigargin and PMA | AID 651702 | inhibition, % at 10 µM | 360,000 tested, 0.66% active;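 active = inhibition above about 55%, limit read from the data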
# ABCB6 inh MLPCN: blocks the human ABCB6 transporter; Q9NP58; K562-ABCB6 porphyrin accumulation, flow cytometry, 1 h; hits give low values; fluorescence ratio to DMSO, % at 10 µM; 360,000 tested, 0.19% active;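 active = fluorescence ratio to DMSO below 75%, the collection mean minus 3 SD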;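 note: signal is porphyrin accumulated inside mitochondria; 100% equals median channel fluorescence of DMSO control wells; lower ratio means ABCB6 inhibition with less porphyrin fluorescence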
# Target sequence (Q9NP58 whole entry, looked up): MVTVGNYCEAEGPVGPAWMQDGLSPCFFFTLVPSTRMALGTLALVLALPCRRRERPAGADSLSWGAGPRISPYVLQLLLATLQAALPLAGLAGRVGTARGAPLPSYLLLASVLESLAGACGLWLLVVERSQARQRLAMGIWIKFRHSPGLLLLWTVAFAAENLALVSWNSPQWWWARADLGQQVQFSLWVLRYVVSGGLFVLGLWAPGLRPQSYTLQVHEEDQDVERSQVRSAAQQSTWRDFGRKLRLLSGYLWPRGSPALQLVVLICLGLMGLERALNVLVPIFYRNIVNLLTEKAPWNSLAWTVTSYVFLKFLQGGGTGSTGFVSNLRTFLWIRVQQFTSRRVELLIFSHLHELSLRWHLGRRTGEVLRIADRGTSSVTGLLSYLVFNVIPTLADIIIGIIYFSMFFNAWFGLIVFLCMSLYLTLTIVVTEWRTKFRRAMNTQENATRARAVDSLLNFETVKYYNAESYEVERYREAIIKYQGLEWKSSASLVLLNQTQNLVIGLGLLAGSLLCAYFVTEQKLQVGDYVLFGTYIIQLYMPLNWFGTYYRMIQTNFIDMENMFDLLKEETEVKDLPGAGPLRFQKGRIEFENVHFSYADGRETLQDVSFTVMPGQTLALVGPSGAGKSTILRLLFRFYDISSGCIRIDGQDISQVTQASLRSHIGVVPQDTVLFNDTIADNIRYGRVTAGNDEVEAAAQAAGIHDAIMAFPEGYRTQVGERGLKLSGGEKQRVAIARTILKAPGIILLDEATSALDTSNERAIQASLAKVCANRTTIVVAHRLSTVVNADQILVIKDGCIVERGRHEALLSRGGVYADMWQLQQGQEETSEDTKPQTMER
# ABCB6 blocker 1: inhibitors of human ABC transporter ABCB6; shares compounds with ABCB6 inh MLPCN; AID 602430; ratio response (% of DMSO), % at 10 µM; K562-ABCB6 porphyrin accumulation, flow cytometry, 1 h; hits give low values; 700 tested, under 10 active;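 active = repeat-averaged ratio response below 75% of DMSO, the collection mean minus 3 SD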;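 note: median porphyrin fluorescence at 575 nm with 488 nm excitation from mitochondria; lower ratio means less porphyrin signal so ABCB6 inhibition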
# Starred values were filed as active, the others as inactive; i = inactive; u = inconclusive; x = not tested or not shown.
SMILES,VLA-4 inh,FGF22 binding,MT1-MMP act inh,DAGLB inh,Granule exo inh,ABCB6 inh MLPCN,ABCB6 blocker 1
CCOC(=O)Nc1ccc2c(c1)N(C(=O)CN)c1ccccc1CC2,14,0,-1,0,0,97,x
N#C/C(=C\c1ccc(N2CCOCC2)o1)c1nc2ccccc2[nH]1,-40,x,-81,-45,0,105,x
COC(=O)CSc1nc(C(C)C)nc2ccccc12,6,x,1,-3,0,91,x
COc1ccc([C@H]2C[C@H]3C(Br)=CC2C(=O)[C@]32CO2)cc1OC,x,0,x,x,x,x,x
CN1C(=O)c2cc(NC(=O)c3ccc(F)c(F)c3)ccc2OC[C@@H]2O[C@@H](CC(=O)N3CCOCC3)CC[C@@H]21,x,0,x,x,x,x,x
COc1ccccc1OC(C)C(=O)Nc1nc(-c2ccc(S(=O)(=O)N3CCOCC3)cc2)cs1 (stereo not given),-4,x,0,-8,3,82,x
CC(/C=C/c1ccco1)=N/NC(=O)OC(C)(C)C,-6,0,-3,0,2,99,x
COc1ccc(S(=O)(=O)N(C)C[C@H]2Oc3ccc(NC(=O)CCCN(C)C)cc3CC(=O)N([C@@H](C)CO)C[C@@H]2C)cc1,x,0,x,x,x,x,x
NC(=O)C(c1ccc(Cl)cc1)c1ccc(Sc2ccccc2)nn1 (stereo not given),-16,x,11,3,0,73*,97
C[C@H]1CCCCO[C@H](CN(C)C(=O)Nc2ccccc2)[C@@H](C)CN([C@@H](C)CO)C(=O)c2cc(N(C)C)ccc2O1,x,-2,x,x,x,x,x
CN(C)S(=O)(=O)c1cccc(NC(=O)COC(=O)CCSc2ccc(Cl)cc2)c1,-13,x,10,-1,1,71*,101
CCOC(=O)C1CCN(S(=O)(=O)c2ccc(Cl)s2)CC1,6,0,0,-4,5,68*,99
Cc1ccc(S(=O)(=O)Nc2ccc3c(c2)CC(=O)N([C@H](C)CO)C[C@H](C)[C@@H](CN(C)C(=O)Nc2ccc(C(F)(F)F)cc2)O3)cc1,x,-1,x,x,x,x,x
Cc1ccc(CN2C(=O)NC(Cc3c[nH]c4ccccc34)C2=O)cc1 (stereo not given),-2,x,1,2,u,100,x
C[C@@H]1CN([C@H](C)CO)C(=O)c2cc(/C=C/c3ccccc3)cnc2O[C@@H]1CN(C)S(C)(=O)=O,x,0,x,x,x,x,x
CO[C@@H]1CN(C)C(=O)c2cc(NC(=O)c3ccno3)ccc2OC[C@H](C)NC[C@@H]1C,x,0,x,x,x,x,x
Cc1c(C(=O)N(Cc2ccccc2)Cc2cccs2)cnn1-c1ccc(Cl)cc1,4,0,1,x,2,14*,100
Cc1c(C(=O)Nc2nc(-c3ccccn3)cs2)oc2ccccc12,-56,x,-4,-2,-3,100,x
Nc1nc(SCc2c(F)cccc2Cl)[nH]c(=O)c1-c1ccccc1,8,x,0,1,7,50*,98
COc1ccc(S(=O)(=O)N(Cc2nc3ccccc3c(=O)[nH]2)C2CCCC2)cc1,2,x,-3,-2,-1,68*,101
Cc1cc(N2C(=O)CC(Cc3ccccc3)C2=O)no1 (stereo not given),21,x,7,0,-4,72*,101
C[C@H]1CN([C@@H](C)CO)C(=O)c2cc(NC(=O)CCN3CCOCC3)ccc2O[C@H]1CN(C)C,x,0,x,x,x,x,x
Cc1c(Cl)cccc1NC(=O)CSc1ncnc2c1cnn2CCc1ccccc1,3,x,-2,-3,-2,93,x
CN(Cc1ccccc1)Cc1nc2c(c(=O)n(C)c(=O)n2C)n1Cc1ccc(F)cc1,-5,x,-4,-7,0,63*,97
Cc1ccc(NC(=O)COC(=O)CCCC2=NS(=O)(=O)c3ccccc3N2)cc1C,-3,0,-7,1,-4,10*,99
